Compound activity as filed in PubChem.
The list is not random: actives were taken first. Their share in the collection is about 2.2%.
DENV2 CPE: DENV2-induced cell death inhibition; DENV2-infected cells, cytopathic effect rescue, plate reader; CPE inhibition, % at 9.99 µM; actives 1.7% (n = 350,000); AID 651640; in the data active means CPE inhibition above about 20%, passing the limit was not always enough; inconclusive means no clear call, values can overlap the other calls; tested in BHK-21 cells;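 further: 0% = median of neutral control wells and 100% = median of positive control wells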
E-sel inducer: E-selectin induction on HUVECs; HUVEC E-selectin immunofluorescence imaging; normalized: neutral wells 0, TNF-alpha wells 100; P16581; AID 686992; actives 0.37% (n = 260,000); activation, % at 7.58 µM;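 active means mean E-selectin-positive cell signal at least 10% of the positive control, reached in at least 60% of replicates, without over 20% cell loss; inconclusive means no rule given, readout overlaps actives, possibly toxicity-flagged; inactive means the rest, including those meeting only one limit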
Target sequence (P16581 whole entry, looked up): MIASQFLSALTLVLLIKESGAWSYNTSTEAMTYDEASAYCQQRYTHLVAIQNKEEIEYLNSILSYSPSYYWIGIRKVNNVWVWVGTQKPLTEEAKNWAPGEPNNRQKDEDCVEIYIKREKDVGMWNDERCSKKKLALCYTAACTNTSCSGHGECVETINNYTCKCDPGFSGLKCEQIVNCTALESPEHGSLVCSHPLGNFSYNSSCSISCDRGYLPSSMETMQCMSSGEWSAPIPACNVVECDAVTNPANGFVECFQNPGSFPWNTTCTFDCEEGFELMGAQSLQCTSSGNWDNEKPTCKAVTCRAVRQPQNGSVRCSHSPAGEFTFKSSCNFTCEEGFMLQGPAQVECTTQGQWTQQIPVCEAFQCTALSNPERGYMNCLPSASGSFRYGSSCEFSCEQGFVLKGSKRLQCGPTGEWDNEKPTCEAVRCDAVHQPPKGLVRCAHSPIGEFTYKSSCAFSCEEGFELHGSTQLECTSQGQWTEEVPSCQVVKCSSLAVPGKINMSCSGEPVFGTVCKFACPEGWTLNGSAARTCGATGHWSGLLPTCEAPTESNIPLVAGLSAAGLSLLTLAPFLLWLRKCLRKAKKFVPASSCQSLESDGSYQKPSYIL
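Assay system: HUVEC, human umbilical vein endothelial cells / Amount: 3,000 HUVEC/well / Controls: TNF-alpha positive control, DMSO neutral control / Compound dosing: single concentration / Medium: EGM-2 over gelatin coat / Evaluation: percent E-selectin-positive cells / Signal: immunofluorescence imaging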
Statin myotox sup: suppression of simvastatin myotoxicity; C2C12 myotubes + simvastatin, ATP luminescence, 48 h; scaled: DMSO 0, geranylgeraniol control 100; rescue of ATP level, % at 7.49 µM; AID 602340; actives 0.78% (n = 330,000);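 active means mean ATP rescue above about 67%, or every replicate alone reaching that limit, limit read from the data, passing the limit was not always enough; inconclusive means no clear call, values can overlap the other calls; inactive means mean under the limit and some replicate under it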;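 further: myotubes were challenged with 10 µM simvastatin during compound exposure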
* hit, by the source's call; ? = inconclusive; . = no result shown.

SMILES	DENV2 CPE	E-sel inducer	Statin myotox sup
COc1cc(NC(=O)Cc2cccc3ccccc23)c(C(=O)O)cc1OC	4	.	83*
CCCn1c(NCc2ccc(N(C)C)cc2)nc2ccccc21	24*	3	1
NC(=O)c1cc2cc(Cl)ccc2oc1=Nc1cccc(C(F)(F)F)c1	66*	-2	18
CCN(Cc1ccccc1)S(=O)(=O)c1ccc(C(=O)N(CCCN(C)C)c2nc3cc(C)cc(C)c3s2)cc1	78*	.	-17
C[C@H](CO)N1C[C@H](C)[C@H](CN(C)S(=O)(=O)c2ccc(F)cc2)Oc2ccc(NS(=O)(=O)c3cccs3)cc2C1=O	-1	0	.
N#C/C(C(=O)N1CCCCC1)=C1/N=C(N)c2ccccc21	2	.	.
O=C(Nc1ccc(S(=O)(=O)Nc2ccccn2)cc1)c1cccc(Br)c1	0	0	-2
CC(=O)C1=C(C)Nc2ncnn2C1c1ccc(F)cc1 (centres undefined)	2	0	12
COC(=O)NC(=S)Nc1ccc(Oc2ccc(Cl)cc2)c(Cl)c1	.	.	-19
C[C@H](CO)N1C[C@H](C)[C@@H](CN(C)Cc2ccc(Cl)c(Cl)c2)OCCCC[C@H](C)Oc2ccc(NC(=O)CCC(F)(F)F)cc2C1=O	-2	0	2
C[C@@H]1CN([C@@H](C)CO)C(=O)CCCn2nncc2CO[C@H]1CN(C)C(=O)Nc1ccc(C(C)(C)C)cc1	22*	0	5
COCC(=O)N1C[C@@H](C)[C@@H](OC)CN(C)C(=O)c2cc(NS(C)(=O)=O)ccc2OC[C@H]1C	-6	0	3
O=C1CCCC(c2ccccc2)N1 (centres undefined)	60*	.	.
COc1ccc2c3c([nH]c2c1)[C@@H](CO)N(Cc1cc(F)ccc1F)CC31CN(C(=O)CN(C)C)C1	18	0	.
C[C@H]1CN([C@@H](C)CO)C(=O)c2ccccc2-c2ccccc2CO[C@@H]1CN(C)S(=O)(=O)c1ccc([N+](=O)[O-])cc1	-1	0	.
C[C@@H]1CN([C@@H](C)CO)C(=O)c2cccc(NC(=O)c3nc4ccccc4s3)c2O[C@@H]1CN(C)Cc1ccc(Oc2ccccc2)cc1	-7	-4	5
c1coc(-c2nc3ccccc3s2)c1	2	0	120*
COc1ccc(NC(=O)CCNS(=O)(=O)c2cc(Br)cnc2N)c(OC)c1	-3	.	0
CCOC(=O)C(C)C1(O)c2ccccc2-c2ncccc21 (centres undefined)	.	.	106*
C[C@@H]1CN([C@H](C)CO)C(=O)c2cccc(NC(=O)c3cnccn3)c2O[C@H]1CN(C)Cc1ccccc1	1	0	-33
Cc1noc(C)c1S(=O)(=O)Nc1ccc2c(c1)CC(=O)N([C@H](C)CO)C[C@@H](C)[C@H](CN(C)Cc1ccccc1)O2	22*	0	27
CO[C@@H](CN(C)Cc1nccs1)[C@H](C)CN([C@H](C)CO)S(=O)(=O)c1ccc(C)cc1	6	0	4
C[C@@H]1CN([C@@H](C)CO)C(=O)c2cc(NC(=O)Nc3cccc4ccccc34)ccc2O[C@H]1CN(C)S(=O)(=O)c1ccc(F)cc1	11	0	48
CN1C(=O)c2cc(NC(=O)C3CCCC3)ccc2OC[C@H]2O[C@@H](CC(=O)NCC3CC3)CC[C@@H]21	32*	0	-1
CNC[C@H]1Oc2c(NS(=O)(=O)c3ccc(Cl)cc3)cccc2C(=O)N([C@H](C)CO)C[C@H]1C	79*	0	3
SMILES	DENV2 CPE	E-sel inducer	Statin myotox sup
O=C(Nc1ccccc1)N1CCCCN2[C@H](C1)[C@H](c1ccc(Br)cc1)[C@@H]2CO	8	0	95*
Cc1ccc(S(=O)(=O)N(C)C[C@H]2Oc3ccc(NC(=O)NC(C)C)cc3C(=O)N([C@H](C)CO)C[C@H]2C)cc1	1	0	-33
CCCC(=O)Nc1ccc2c(c1)C(=O)N(C)C[C@H](OC)[C@@H](C)CN(Cc1ccccn1)[C@@H](C)CO2	5	0	4
COCC(=O)Nc1ccc2c(c1)OC[C@H](C)N(Cc1ccccc1OC)C[C@@H](C)[C@H](OC)CN(C)C2=O	-9	0	-9
O=C(N[C@H]1C=C[C@@H](CC(=O)N2CCC(Cc3ccccc3)CC2)O[C@@H]1CO)c1cnccn1	2	0	0
CN(C)C(=O)c1cccc(-c2cccc(-c3nc(C(=O)NCc4ccccc4)cc4c3[C@@H](CCO)N([S@](=O)C(C)(C)C)C4)c2)c1	-1	10	-2
Cc1noc(C)c1S(=O)(=O)Nc1ccc2c(c1)C(=O)N([C@H](C)CO)C[C@H](C)[C@H](CN(C)Cc1ccccc1)O2	21*	0	-2
C[C@H](CO)N1C[C@H](C)[C@@H](CN(C)Cc2ccccc2)Oc2ncc(C#Cc3cccnc3)cc2C1=O	-11	0	1
O=C(Nc1ccccc1C(=O)NCc1cccnc1)c1ccccc1Cl	64*	0	3
Cc1ccc(N(CC(=O)NC(C)(C)C)C(=O)CNC(=O)c2cccs2)cc1	0	.	.
COc1ccc(-c2nc3cc(C)c(Br)c(C)n3c2Cc2ccc(C)cc2)cc1OC	-1	0	3
C[C@@H]1CCCCO[C@H](CN(C)S(=O)(=O)c2cn(C)cn2)[C@@H](C)CN([C@@H](C)CO)C(=O)c2cc(NC(=O)Nc3ccc(F)cc3)ccc2O1	3	0	.
CC(=O)CSc1nc(C(F)(F)F)cc(=O)n1-c1ccccc1	.	.	151*
COc1ccc(NC(=O)Nc2ccc3c(c2)C(=O)N([C@H](C)CO)C[C@H](C)[C@H](CN(C)S(=O)(=O)c2ccc(F)cc2)O3)cc1	-1	7	-35
CO[C@H]1CN(C)C(=O)c2ccc(NC(=O)C3CCCC3)cc2OC[C@@H](C)N(CCC(F)(F)F)C[C@@H]1C	-1	0	-13
NC(=O)[C@H]1[C@@H]2C(=O)O[C@@H](c3ccccc3)[C@@H](c3ccccc3)N2[C@@H](c2ccc(OCCO)cc2)[C@]12C(=O)Nc1ccccc12	-4	.	.
O=C1CCc2ccccc2N1Cc1ccccc1	0	0	11
C[C@H](O)C#Cc1ccc([C@@H]2[C@@H](CO)N3CCCCN(C(=O)c4ccc5c(c4)OCO5)C[C@H]23)cc1	-7	0	4
CC(C)C(=O)Nc1ccc2c(c1)C(=O)N(C)[C@H]1CC[C@H](CC(=O)NCc3ccc(F)cc3)O[C@@H]1CO2	-17	0	5
COc1ccc(OC)c(NC(=O)c2csc(Cl)c2OC)c1	-7	38*	-13
Cc1c(Cl)cccc1NC(=O)CNC(=O)C1CC(=O)N(C2CCCC2)C1 (centres undefined)	88*	1	-2
